# In ChEMBL document CHEMBL1148785, “Second generation tetrahydroquinoline-based protein farnesyltransferase inhibitors as antimalarials” (J Med Chem, 2007):
# Columns and labels:
# Plasmodium falciparum [1] = assay: Inhibition of Plasmodium falciparum protein farnesyltransferase at 5 nM by scintillation proximity assay
# Plasmodium falciparum [2] = assay: Antimalarial activity against Plasmodium falciparum K1; assay type: functional; conditions: Plasmodium falciparum, K1; read-out: ED50 (the source's name)
# Outline: (§1)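 Asynchronous culture in type A+ erythrocytes at 0.5% parasitemia and 0.5% hematocrit, grown in RPMI-1640 with 20% heat-inactivated human A+ plasma. Compound was serially diluted from a top final 5 µM, with DMSO vehicle as 100% growth. Plates ran 48 h at 37 °C under 5% CO2/5% O2/90% N2, then [3H]-hypoxanthine (0.3 µCi) for 24 h. Filter-harvested counts were corrected for the uninfected-RBC background. ED50 by linear regression; duplicates averaged.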
# Plasmodium falciparum [3] = assay: Inhibition of Plasmodium falciparum protein farnesyltransferase at 50 nM by scintillation proximity assay
# Plasmodium falciparum [4] = assay: Antimalarial activity against Plasmodium falciparum 3D7; assay type: functional; conditions: Plasmodium falciparum, 3D7; read-out: ED50 (the source's name); outline: as §1
# Plasmodium falciparum [5] = assay: Inhibition of Plasmodium falciparum protein farnesyltransferase at 0.5 nM by scintillation proximity assay
Compound,inhibition (Plasmodium falciparum [1]),EC50 (Plasmodium falciparum [2]),inhibition (Plasmodium falciparum [3]),EC50 (Plasmodium falciparum [4]),inhibition (Plasmodium falciparum [5])
Cn1cncc1CN1CC(N(Cc2ocnc2-c2ccccc2)S(=O)(=O)c2ccccn2)Cc2cc(C#N)ccc21 (stereo not given),82%,210 nM,98%,51 nM,19%
CCOc1ccccc1CN(C1Cc2cc(C#N)ccc2N(Cc2cncn2C)C1)S(=O)(=O)c1cn(C)cn1 (stereo not given),5%,3600 nM,11%,2600 nM,1%
COC(=O)N1CCC(CN(C2Cc3cc(C#N)ccc3N(Cc3cncn3C)C2)S(=O)(=O)c2cccc3ccccc23)CC1 (stereo not given),39%,1700 nM,88%,550 nM,2%
Cn1cncc1CN1CC(N(Cc2cccc(C(=O)O)n2)S(=O)(=O)c2ccccn2)Cc2cc(C#N)ccc21 (stereo not given),81%,800 nM,97%,1000 nM,24%
Cn1cncc1CN1CC(N(CCc2ccccc2C(F)(F)F)S(=O)(=O)c2ccccn2)Cc2cc(C#N)ccc21 (stereo not given),53%,1500 nM,95%,300 nM,1%
COC(=O)N1CCC(CN(C2Cc3cc(C#N)ccc3N(Cc3cncn3C)C2)S(=O)(=O)c2ccc3oc(=O)ccc3c2)CC1 (stereo not given),21%,> 5000 nM,68%,> 5000 nM,2%
Cc1ccccc1CN(C1Cc2cc(-c3ccccc3)ccc2N(Cc2cn(C)cn2)C1)S(=O)(=O)c1cn(C)cn1 (stereo not given),0%,1800 nM,46%,2900 nM,0%
CCN(CCCCN(C1Cc2cc(C#N)ccc2N(Cc2cncn2C)C1)S(=O)(=O)c1ccccn1)C(=O)OC (stereo not given),69%,600 nM,89%,250 nM,26%
Cn1cnc(S(=O)(=O)N(CC(=O)NC(C)(C)C)C2Cc3cc(C(=O)O)ccc3N(Cc3cncn3C)C2)c1 (stereo not given),29%,1420 nM,80%,3500 nM,0%
Cn1cnc(S(=O)(=O)N(CCc2cccs2)C2Cc3cc(C#N)ccc3N(Cc3cncn3C)C2)c1 (stereo not given),86%,8.5 nM,100%,21 nM,26%
Cn1cnc(S(=O)(=O)N(CCN2CCCCC2)C2Cc3cc(C#N)ccc3N(Cc3cncn3C)C2)c1 (stereo not given),62%,300 nM,93%,200 nM,9%
CN(C)CCN(C1Cc2cc(C#N)ccc2N(Cc2cncn2C)C1)S(=O)(=O)c1cn(C)cn1 (stereo not given),15%,3100 nM,64%,2700 nM,0%
Cn1cnc(S(=O)(=O)N(CCCCCC(N)=O)C2Cc3cc(C#N)ccc3N(Cc3cncn3C)C2)c1 (stereo not given),87%,73 nM,98%,150 nM,31%
CN(CCCN(C1Cc2cc(C#N)ccc2N(Cc2cncn2C)C1)S(=O)(=O)c1ccccn1)C(=O)OC(C)(C)C (stereo not given),80%,170 nM,86%,130 nM,35%
Cn1cncc1CN1CC(N(Cc2ccccc2F)S(=O)(=O)c2ccccc2)Cc2cc(C#N)ccc21 (stereo not given),44%,750 nM,86%,730 nM,10%
CCS(=O)(=O)N(Cc1ccccc1F)C1Cc2cc(C#N)ccc2N(Cc2cncn2C)C1 (stereo not given),11%,2100 nM,61%,820 nM,0%
Cc1oncc1CN(C1Cc2cc(-c3ccccc3)ccc2N(Cc2cn(C)cn2)C1)S(=O)(=O)c1cn(C)cn1 (stereo not given),26%,3700 nM,79%,3000 nM,0%
Cn1cnc(S(=O)(=O)N(CCn2cccc2)C2Cc3cc(C#N)ccc3N(Cc3cncn3C)C2)c1 (stereo not given),98%,1.8 nM,99%,1.8 nM,54%
Cn1cncc1CN1CC(N(CCCNC(=O)OC(C)(C)C)S(=O)(=O)c2ccccn2)Cc2cc(C#N)ccc21 (stereo not given),70%,75 nM,97%,133 nM,9%
Cc1nc(C)c(S(=O)(=O)N(CC(=O)NC(C)(C)C)C2Cc3cc(C#N)ccc3N(Cc3cncn3C)C2)s1 (stereo not given),3%,> 5000 nM,0%,> 5000 nM,2%
CC(C)NC(=O)N1CCC(CN(C2Cc3cc(C#N)ccc3N(Cc3cncn3C)C2)S(=O)(=O)c2ccccn2)CC1 (stereo not given),38%,45 nM,100%,65 nM,93%
